The subject of test [1] is HCT-116. Briefly: Cytotoxicity against human HCT116 cells. The format is functional. A digest of the protocol: (§1)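 NCI 60-cell-line screen (eight solid-tumour subpanels plus leukemia). A one-dose pass at 10−5 M came first. Selected compounds were then run at five concentrations from 10−8 to 10−4 M. GI50 is the concentration giving 50% growth inhibition.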
The test system of test [2] is OVCAR-3. Briefly: Cytotoxicity against human OVCAR-3 cells. The format is functional. Summed up:
as §1

Test [3] relates to UACC-62. Briefly: Cytotoxicity against human UACC62 cells. The format is functional. A digest of the protocol: as §1
Test [4] concerns HOP-62. Briefly: Cytotoxicity against human HOP62 cells. The test is classed as functional. Summed up: as §1
The test system of test [5] is NCI-60 human cancer cell line panel (Homo sapiens). Briefly: Cytotoxicity against NCI-60 human cancer cell line panel (mean) at 10 uM. The settings on record: pooled result: one value given for 8 cell lines, strains, targets or settings, read-out: GI.
Test [6] has as its system SN12C. Briefly: Cytotoxicity against human SN12C cells. The format is functional. A digest of the protocol:
as §1

Test [7] addresses T1, DNA topoisomerase 1 (Homo sapiens) (UniProt P11387).
T1 sequence (whole entry): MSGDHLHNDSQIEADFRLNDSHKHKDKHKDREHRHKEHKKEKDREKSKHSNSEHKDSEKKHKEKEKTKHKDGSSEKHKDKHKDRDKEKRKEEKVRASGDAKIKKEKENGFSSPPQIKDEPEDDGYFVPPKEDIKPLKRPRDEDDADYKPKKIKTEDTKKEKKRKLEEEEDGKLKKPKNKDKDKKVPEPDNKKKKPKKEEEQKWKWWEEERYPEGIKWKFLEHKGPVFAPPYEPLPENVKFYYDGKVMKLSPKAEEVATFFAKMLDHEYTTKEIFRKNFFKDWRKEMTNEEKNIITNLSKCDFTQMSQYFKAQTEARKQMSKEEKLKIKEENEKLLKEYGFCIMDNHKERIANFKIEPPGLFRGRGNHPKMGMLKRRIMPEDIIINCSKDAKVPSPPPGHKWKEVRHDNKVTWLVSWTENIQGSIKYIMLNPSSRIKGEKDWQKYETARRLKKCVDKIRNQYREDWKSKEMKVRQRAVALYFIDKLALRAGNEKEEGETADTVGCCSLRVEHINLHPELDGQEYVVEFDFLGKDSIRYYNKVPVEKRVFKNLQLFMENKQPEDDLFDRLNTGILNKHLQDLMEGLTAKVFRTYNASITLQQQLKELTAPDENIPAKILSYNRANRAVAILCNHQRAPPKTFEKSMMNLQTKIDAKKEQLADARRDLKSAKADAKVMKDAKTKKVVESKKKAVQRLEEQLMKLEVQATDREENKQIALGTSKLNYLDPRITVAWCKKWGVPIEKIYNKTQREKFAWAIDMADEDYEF
Briefly: Inhibition of human recombinant Top1-mediated DNA cleavage at 0.1 to 100 uM after 20 mins relative to camptothecin. The arrangement: scale not given: the % may be the effect or the level left. Summed up: (§2)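 Human recombinant Top1 purified from baculovirus. Substrate is a 117-bp oligonucleotide, about 2 nM, 3′-end labelled with 32P-dGTP by Klenow fill-in. Stopped with 0.5% SDS, run on 20% denaturing PAGE and phosphorimaged. Cleavage graded 0 to +++ against 1 μM camptothecin.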

Test [8] deals with SF-539. Briefly: Cytotoxicity against human SF539 cells. The format is functional. Summed up: as §1
Test [9] has as its system MCF7. Briefly: Cytotoxicity against human MCF7 cells. The format is functional. A digest of the protocol:
as §1

The test system of test [10] is DU-145. Briefly: Cytotoxicity against human DU145 cells. The test is classed as functional. A digest of the protocol:
as §1

Test [11] deals with T1, DNA topoisomerase 1 (Homo sapiens). Briefly: Inhibition of human recombinant Top1-mediated DNA cleavage at 1 uM after 20 mins relative to camptothecin. A digest of the protocol: as §2

The source made the active and inactive calls. The calls are words filed in the database; no cut-off is given here. A value given as a limit tells only on which side of the number the result lay.

`O=c1c2ccccc2cc2n1Cc1c-2nc2cc(Cl)ccc2c1CNCCCn1ccnc1`: the GI50 in test [1] was found to be 1820 nM; in test [2], 2040 nM; in test [3], 1910 nM; in test [4], 2000 nM; in test [6] it was 2090 nM; in test [8], 1860 nM. The molecule further came in with a GI50 in test [9] of 1660 nM. Besides, the inhibition of growth at 10 µM in [5] is above 15%. For the same molecule, the Activity in test [7] was found to be 20%.

As to `O=c1c2ccccc2cc2n1Cc1c-2nc2cc3c(cc2c1CNCCCN1CCOCC1)OCCO3`, the inhibition of growth at 10 µM in test [5] worked out at 10.8%. For the same molecule, the Activity in [7] is 50%.

On to `O=c1c2ccccc2cc2n1Cc1c-2nc2ccc(Cl)cc2c1CNCCCn1ccnc1`, for which the inhibition of growth at 10 µM in [5] was 30%. Also, the Activity in [7] is 50%.

In the case of `CN1CCN(Cc2c3c(nc4cc5c(cc24)OCCO5)-c2cc4ccccc4c(=O)n2C3)CC1`, the inhibition of growth at 10 µM in [5] amounted to 23%. The Activity in test [7] amounted to 50%.

With `CN(C)CCCc1c2c(nc3cc4c(cc13)OCCO4)-c1cc3ccccc3c(=O)n1C2`, in test [5], the inhibition of growth at 10 µM worked out at 19%. For the same molecule, the Activity in test [7] is 75%.

As for `Cc1cc2c(CNCCO)c3c(nc2cc1F)-c1cc2ccccc2c(=O)n1C3`, the GI50 in test [1] came out at 18400 nM; in test [2], 16800 nM; in [3] it was 14200 nM; in [4], 11200 nM; in [6] it was 20200 nM; in [10], 12200 nM. Moreover, the results for the GI50 in test [8] and in test [9] were 9230 nM and 1620 nM, respectively. Moreover, in test [5], the inhibition of growth at 10 µM is above 25%. For the same molecule, the Activity in test [7] is 50%.

In the case of `O=c1c2ccccc2cc2n1Cc1c-2nc2cc(Cl)ccc2c1Cn1ccnc1`, the inhibition of growth at 10 µM in test [5] was below 15%. Besides, the Activity in test [7] came to 0%.

Turning to `CC[C@@]1(O)C(=O)OCc2c1cc1n(c2=O)Cc2cc3ccccc3nc2-1` [CAMPTOTHECIN], the outcome in test [11] was Active. Further, the GI50 amounted to 30 nM in test [1]; 10 nM in test [3]; 10 nM in test [4]; 20 nM in test [6]; 10 nM in test [10]; 10 nM in test [8]. The molecule further returned a GI50 in test [9] of 10 nM.

For the molecule `O=c1c2ccccc2cc2n1Cc1c-2nc2cc3c(cc2c1Cn1ccnc1)OCCO3`, the GI50 in test [1] is above 100000 nM; in test [2], 18600 nM; in [3] it was 21400 nM; in [4], 19500 nM; in test [6] it was 81300 nM; in [10], above 100000 nM. The GI50 in test [8] turned out to be 4370 nM; in test [9] it was 300 nM. For the same molecule, in test [7], the Activity is 75%.

Regarding `O=c1c2ccccc2cc2n1Cc1c-2nc2cc3c(cc2c1CNCCCn1ccnc1)OCCO3`, the inhibition of growth at 10 µM in test [5] was found to be 14.3%. In addition, the Activity in test [7] turned out to be 50%.

Consider `O=c1c2ccccc2cc2n1Cc1c-2nc2cc(Cl)ccc2c1CN1CC[C@H](O)C1`, for which the inhibition of growth at 10 µM in test [5] is below 15%. In addition, the Activity in [7] was found to be 20%.

As to `O=c1c2ccccc2cc2n1Cc1c-2nc2cc3c(cc2c1CCl)OCCO3`, the inhibition of growth at 10 µM in test [5] came to 10.3%. In addition, in test [7], the Activity turned out to be 20%.

Take `COc1cc2nc3c(c(CN4CC[C@H](O)C4)c2cc1OC)Cn1c-3cc2ccccc2c1=O`: the inhibition of growth at 10 µM in test [5] came to 14.2%. Also, in [7], the outcome was inactive.

On to `CN(C)Cc1c2c(nc3cc4c(cc13)OCCO4)-c1cc3ccccc3c(=O)n1C2`, for which the GI50 in [1] turned out to be 1170 nM; in test [2], 2190 nM; in test [3], 1660 nM; in test [4], 3310 nM; in test [6], 2510 nM; in test [10], 2190 nM. The GI50 in test [8] was determined as 2690 nM; in [9] it was 300 nM. In addition, in test [7], the Activity is 75%.

Consider `O=c1c2ccccc2cc2n1Cc1c-2nc2cc3c(cc2c1CNCCO)OCO3`, for which the GI50 in [1] turned out to be 950 nM; in [2], 1550 nM; in [3], 470 nM; in test [4], 660 nM; in test [6], 1910 nM; in test [10], 1820 nM. The GI50 in test [8] is 1350 nM; in test [9], 280 nM. The Activity in test [7] is 50%.

Take `CN1CCN(Cc2c3c(nc4cc5c(cc24)OCO5)-c2cc4ccccc4c(=O)n2C3)CC1`: the GI50 in [1] was determined as 1450 nM; in test [2] it was 16200 nM; in test [3], 1620 nM; in test [4], 17000 nM; in [6], 2340 nM; in test [10], 51300 nM. The GI50 in [8] was 11700 nM; in test [9], 380 nM. Also, the Activity in test [7] is 50%.

For `O=c1c2ccccc2cc2n1Cc1c-2nc2cccc(Cl)c2c1CNCCCn1ccnc1`, the GI50 in [1] amounted to 1580 nM; in [2] it was 4900 nM; in test [3], 7240 nM; in [4] it was 2510 nM; in test [6], 6030 nM; in [10] it was 1020 nM. Moreover, the figures for the GI50 in [8] and in [9] were 1900 nM and 550 nM, respectively. For the same molecule, the Activity in test [7] came out at 75%.

Regarding `Cc1cc2c(CN3CC[C@H](O)C3)c3c(nc2cc1F)-c1cc2ccccc2c(=O)n1C3`, in test [5], the inhibition of growth at 10 µM is above 25%. In addition, the Activity in test [7] is 50%.

For the molecule `O=c1c2ccccc2cc2n1Cc1c-2nc2ccc(Cl)cc2c1Cn1ccnc1`, the GI50 turned out to be 400 nM in test [1]; 690 nM in [2]; 310 nM in test [3]; 460 nM in [4]; 1540 nM in [6]; 480 nM in [10]. For the same molecule, the values for the GI50 in [8] and in test [9] were 390 nM and 190 nM, respectively. Also, the Activity in test [7] amounted to 20%.

`COc1cc2c3c(n(CCCNCCO)c(=O)c2cc1OC)-c1cc2c(cc1C3=O)OCO2` [LMP-744]: the result in [11] was Active. Also, the GI50 in test [1] is 100 nM; in test [2] it was 500 nM; in test [3], 30 nM; in test [4], 20 nM; in test [6] it was below 10 nM; in [10], below 10 nM. The GI50 in test [8] was 40 nM; in [9] it was below 10 nM.

Regarding `CN1CCN(Cc2c3c(nc4cccc(Cl)c24)-c2cc4ccccc4c(=O)n2C3)CC1`, the GI50 was determined as 1410 nM in test [1]; 4170 nM in test [2]; 15500 nM in test [3]; 1860 nM in test [4]; 13800 nM in [6]; 9770 nM in [10]. Further, the GI50 was 1510 nM in test [8] and 1000 nM in [9]. Moreover, the result in [7] was inactive.

As to `O=c1c2ccccc2cc2n1Cc1cc3ccccc3nc1-2` [ROSETTACIN], the GI50 in [1] is 57300 nM; in test [2], above 100000 nM; in test [3], above 100000 nM; in test [4], above 100000 nM; in test [6] it was above 100000 nM; in [10], above 100000 nM. For the same molecule, the GI50 in [8] is above 100000 nM; in test [9], 60300 nM. The Activity in test [7] was 50%.

Source of the values: ChEMBL document CHEMBL1212854, “The structure-activity relationships of A-ring-substituted aromathecin topoisomerase I inhibitors strongly support a camptothecin-like binding mode” (2010).
